Data: ChEMBL document CHEMBL1125391, “Syntheses and thymidylate synthase inhibitory activity of the poly-gamma-glutamyl conjugates of N-[5-[N-(3,4-dihydro-2-methyl-4-oxoquinazolin-6-ylmethyl)-N-methylamino ]-2-thenoyl]-L-glutamic acid (ICI D1694) and other quinazoline antifolates” (J Med Chem, 1992)

Tests used:
Thymidylate synthase [1] = target: T1, Thymidylate synthase (Mus musculus, UniProt P07607); assay: Inhibition of thymidylate synthase, partially purified from L1210 mouse leukemia cells overexpressing TS; type: cell-free; details: read-out: Ki app
How it was run: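 Enzyme partially purified from L1210 mouse leukemia cells that overproduce TS through TS gene amplification. Assayed by the previously described method with (±)-5,10-methylenetetrahydrofolic acid at 200 μM. Apparent Ki was calculated with the Goldstein equation for tight-binding inhibitors.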

[2] = target: Thymidylate synthase (Mus musculus) (UniProt P07607); assay: Compound was evaluated for fold increase in Thymidylate synthase (TS) inhibition; type: functional
Thymidylate synthase [3] = target: T1, Thymidylate synthase; assay: Compound was evaluated for inhibition of thymidylate synthase, partially purified from L1210 mouse leukemia cells that overproduce thymidylate synthase due to amplification of TS gene; details: read-out: Ki app

T1 sequence (P07607 whole entry): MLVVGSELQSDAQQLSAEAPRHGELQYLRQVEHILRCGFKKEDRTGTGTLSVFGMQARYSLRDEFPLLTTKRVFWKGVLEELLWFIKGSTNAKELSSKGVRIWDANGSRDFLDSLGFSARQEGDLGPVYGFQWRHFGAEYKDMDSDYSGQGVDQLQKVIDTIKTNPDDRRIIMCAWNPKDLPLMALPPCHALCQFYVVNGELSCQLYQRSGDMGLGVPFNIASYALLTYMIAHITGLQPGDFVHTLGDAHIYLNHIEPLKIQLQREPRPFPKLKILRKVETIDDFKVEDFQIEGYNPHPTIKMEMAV
Chain of Thymidylate synthase (Mus musculus) (P07607 whole entry, looked up): as the sequence (P07607 whole entry) above

Row | Ki (Thymidylate synthase [1]) [nM] | Fold increase [2] | Ki (Thymidylate synthase [3]) [nM] | Structure (SMILES)
1 | 7.52 | – | – | Cc1nc2ccc(CN(C)c3ccc(C(=O)N[C@@H](CCC(=O)N[C@@H](CCC(=O)N[C@@H](CCC(=O)O)C(=O)O)C(=O)O)C(=O)O)s3)cc2c(=O)[nH]1
2 | – | 17 | – | Cc1nc(O)c2cc(CN(C)c3ccc(C(=O)N[C@@H](CCC(=O)N[C@@H](CCC(=O)O)C(=O)O)C(=O)O)s3)ccc2n1
3 | – | 112 | – | Cc1nc(O)c2cc(CN(C)c3ccc(C(=O)N[C@@H](CCC(=O)N[C@@H](CCC(=O)N[C@@H](CCC(=O)N[C@@H](CCC(=O)N[C@@H](CCC(=O)N[C@@H](CCC(=O)O)C(=O)O)C(=O)O)C(=O)O)C(=O)O)C(=O)O)C(=O)O)s3)ccc2n1
4 | – | 56 | – | Cc1nc(O)c2cc(CN(C)c3ccc(C(=O)N[C@@H](CCC(=O)N[C@@H](CCC(=O)N[C@@H](CCC(=O)O)C(=O)O)C(=O)O)C(=O)O)s3)ccc2n1
5 | – | 110 | – | Cc1nc(O)c2cc(CN(C)c3ccc(C(=O)N[C@@H](CCC(=O)N[C@@H](CCC(=O)N[C@@H](CCC(=O)N[C@@H](CCC(=O)N[C@@H](CCC(=O)O)C(=O)O)C(=O)O)C(=O)O)C(=O)O)C(=O)O)s3)ccc2n1
6 | 0.59 | 18 | – | C#CCN(Cc1ccc2nc(C)nc(O)c2c1)c1ccc(C(=O)N[C@@H](CCC(=O)N[C@@H](CCC(=O)O)C(=O)O)C(=O)O)c(F)c1
7 | 63.7 | – | – | C#CCN(Cc1ccc2nc(C)cc(Cl)c2c1)c1ccc(C(=O)N[C@@H](CCC(=O)O)C(=O)O)c(F)c1
8 | 1 | 64 | – | C#CCN(Cc1ccc2nc(C)cc(Cl)c2c1)c1ccc(C(=O)N[C@@H](CCC(=O)N[C@@H](CCC(=O)N[C@@H](CCC(=O)O)C(=O)O)C(=O)O)C(=O)O)c(F)c1
9 | 10.4 | – | – | C#CCN(Cc1ccc2nc(C)[nH]c(=O)c2c1)c1ccc(C(=O)N[C@@H](CCC(=O)O)C(=O)O)c(F)c1
10 | 4.69 | 89 | – | Cc1nc(O)c2cc(CN(C)c3ccc(C(=O)N[C@@H](CCC(=O)N[C@@H](CCC(=O)N[C@@H](CCC(=O)N[C@@H](CCC(=O)O)C(=O)O)C(=O)O)C(=O)O)C(=O)O)s3)ccc2n1
11 | 24 | – | – | Cc1nc2ccc(CN(C)c3ccc(C(=O)N[C@@H](CCC(=O)N[C@@H](CCC(=O)O)C(=O)O)C(=O)O)s3)cc2c(=O)[nH]1
12 | 3.79 | – | – | Cc1nc2ccc(CN(C)c3ccc(C(=O)N[C@@H](CCC(=O)N[C@@H](CCC(=O)N[C@@H](CCC(=O)N[C@@H](CCC(=O)N[C@@H](CCC(=O)O)C(=O)O)C(=O)O)C(=O)O)C(=O)O)C(=O)O)s3)cc2c(=O)[nH]1
13 | 3.7 | – | – | Cc1nc2ccc(CN(C)c3ccc(C(=O)N[C@@H](CCC(=O)N[C@@H](CCC(=O)N[C@@H](CCC(=O)N[C@@H](CCC(=O)N[C@@H](CCC(=O)N[C@@H](CCC(=O)O)C(=O)O)C(=O)O)C(=O)O)C(=O)O)C(=O)O)C(=O)O)s3)cc2c(=O)[nH]1
14 | – | – | 418 | Cc1nc2ccc(CN(C)c3ccc(C(=O)N[C@@H](CCC(=O)O)C(=O)O)s3)cc2c(=O)[nH]1 [RALTITREXED]
